As a reminder, the IC50 is the concentration that gives 50% inhibition.

Experiment [1] deals with Bone morphogenetic protein receptor type-2 (Homo sapiens) (UniProt Q13873). The experiment can be described thus: Inhibition of wild-type human partial length BMPR2 (R179 to Q526 residues) expressed in HEK293 cells assessed as residual activity at 1000 nM after 30 mins by Kinomescan method relative to control. In kind it is cell-based.
The target of experiment [2] is Serine/threonine-protein kinase 32A (Homo sapiens) (UniProt Q8WU08). Briefly: Inhibition of wild-type human full length YANK1 (M1 to L396 residues) expressed in HEK293 cells assessed as residual activity at 1000 nM after 30 mins by Kinomescan method relative to control. Format: cell-based.
Experiment [3] deals with Mitogen-activated protein kinase kinase kinase 10 (Homo sapiens) (UniProt Q02779). Briefly: Inhibition of wild-type human partial length MLK2 (V52 to W380 residues) expressed in Escherichia coli BL21 assessed as residual activity at 1000 nM after 30 mins by Kinomescan method relative to control.
The target in experiment [4] is Atypical kinase COQ8B, mitochondrial (Homo sapiens) (UniProt Q96D53). Briefly: Inhibition of wild-type human full length ADCK4 (M1 to S544 residues) expressed in Escherichia coli BL21 assessed as residual activity at 1000 nM after 30 mins by Kinomescan method relative to control. The method in brief: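 Single-point screen at a fixed 1 µM, run within a 456-kinase DiscoveRx KINOMEscan panel. Each kinase's read-out is Percent Control, i.e. signal relative to a control without compound. Hits were scored by a Percent Control < 35 cut-off, and an S(35) selectivity score was calculated across the non-mutant kinases.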

Experiment [5] has as its target Serine/threonine-protein kinase TNNI3K (Homo sapiens) (UniProt Q59H18). The experiment can be described thus: Inhibition of wild-type human full length TNNI3K (M1 to S835 residues) expressed in Escherichia coli BL21 assessed as residual activity at 1000 nM after 30 mins by Kinomescan method relative to control.
Experiment [6] addresses Cyclin-dependent kinase 8 (Homo sapiens) (UniProt P49336). The experiment can be described thus: Inhibition of wild-type human partial length CDK8 (M1 to T360 residues) expressed in Escherichia coli BL21 assessed as residual activity at 1000 nM after 30 mins by Kinomescan method relative to control.
In experiment [7] the target is 5'-AMP-activated protein kinase catalytic subunit alpha-2 (Homo sapiens) (UniProt P54646). Briefly: Inhibition of wild-type human partial length AMPK alpha2 (M1 to E306 residues) expressed in Escherichia coli BL21 assessed as residual activity at 1000 nM after 30 mins by Kinomescan method relative to control.
For experiment [8], the target named is Phosphatidylinositol 5-phosphate 4-kinase type-2 beta (Homo sapiens) (UniProt P78356). The experiment can be described thus: Inhibition of wild-type human full length PIP5K2B (M1 to T416 residues) expressed in Escherichia coli BL21 assessed as residual activity at 1000 nM after 30 mins by Kinomescan method relative to control. In short, it runs like this:
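Single-concentration screen at 1 µM against a 456-kinase panel (KINOMEscan). Read-out is Percent Control for each kinase. Across the 403 non-mutant kinases, an S(35) selectivity score was derived as the fraction of kinases with Percent Control < 35.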

Experiment [9] has as its target Calcium/calmodulin-dependent protein kinase type II subunit beta (Homo sapiens) (UniProt Q13554). The experiment can be described thus: Inhibition of wild-type human partial length CAMK2B (M1 to Q380 residues) expressed in Escherichia coli BL21 assessed as residual activity at 1000 nM after 30 mins by Kinomescan method relative to control.
Experiment [10] addresses Mitogen-activated protein kinase 12 (Homo sapiens) (UniProt P53778). The experiment can be described thus: Inhibition of wild-type human full length p38-gamma (M1 to L367 residues) expressed in HEK293 cells assessed as residual activity at 1000 nM after 30 mins by Kinomescan method relative to control. Format: cell-based.
In experiment [11] the target is Microtubule-associated serine/threonine-protein kinase 1 (Homo sapiens) (UniProt Q9Y2H9). Briefly: Inhibition of wild-type human partial length MAST1 (S346 to V730 residues) expressed in HEK293 cells assessed as residual activity at 1000 nM after 30 mins by Kinomescan method relative to control. Format: cell-based.
Experiment [12] addresses LIM domain kinase 1 (Homo sapiens) (UniProt P53667). Briefly: Inhibition of wild-type human full length LIMK1 (M1 to D647 residues) expressed in Escherichia coli BL21 assessed as residual activity at 1000 nM after 30 mins by Kinomescan method relative to control. The method in brief:
(§1)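 Single-concentration screen at 1 µM across a 456-kinase KINOMEscan panel. The read-out is Percent Control for each kinase.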

Experiment [13] deals with Serine/threonine-protein kinase haspin (Homo sapiens) (UniProt Q8TF76). The experiment can be described thus: Inhibition of wild-type human partial length HASPIN (I452 to K798 residues) expressed in HEK293 cells assessed as residual activity at 1000 nM after 30 mins by Kinomescan method relative to control. In kind it is cell-based.
Experiment [14] addresses Cyclin-dependent kinase 11B (Homo sapiens) (UniProt P21127). The experiment can be described thus: Inhibition of wild-type human partial length CDK11 (M1 to N360 residues) expressed in Escherichia coli BL21 assessed as residual activity at 1000 nM after […] by Kinomescan method relative to control.
The target of experiment [15] is Ribosomal protein S6 kinase alpha-4 (Homo sapiens) (UniProt O75676). Briefly: Inhibition of wild-type human partial length C-terminal RPS6KA4 kinase domain 2 (M375 to T705 residues) expressed in HEK293 cells assessed as residual activity at 1000 nM after 30 mins by Kinomescan method relative to control. In kind it is cell-based.
Experiment [16] addresses Inhibitor of nuclear factor kappa-B kinase subunit alpha (Homo sapiens) (UniProt O15111). Briefly: Inhibition of wild-type human full length IKK-alpha (M1 to E745 residues) expressed in HEK293 cells assessed as residual activity at 1000 nM after 30 mins by Kinomescan method relative to control. Format: cell-based. In short, it runs like this:
as §1

Experiment [17] deals with Phosphatidylinositol 4,5-bisphosphate 3-kinase catalytic subunit delta isoform (Homo sapiens) (UniProt O00329). Briefly: Inhibition of wild-type human partial length PIK3CD (R108 to Q1044 residues) expressed in HEK293 cells assessed as residual activity at 1000 nM after 30 mins by Kinomescan method relative to control. Format: cell-based.
Experiment [18] deals with Inhibitor of nuclear factor kappa-B kinase subunit beta (Homo sapiens) (UniProt O14920). Briefly: Inhibition of wild-type human full length IKK-beta (M1 to S756 residues) expressed in HEK293 cells assessed as residual activity at 1000 nM after 30 mins by Kinomescan method relative to control. In kind it is cell-based. In short, it runs like this: as §1
Experiment [19] has as its target Fibroblast growth factor receptor 1 (Homo sapiens, UniProt P11362). The experiment can be described thus: Inhibition of human recombinant His-tagged FGFR1 cytoplasmic domain (308 to 731 residues) expressed in baculovirus using Tyr-4 peptide after 1 hr by FRET-based Z'-Lyte assay.
Experiment [20] addresses Ephrin type-B receptor 2 (Homo sapiens) (UniProt P29323). The experiment can be described thus: Inhibition of wild-type human partial length EPHB2 (I597 to L902 residues) expressed in Escherichia coli BL21 assessed as residual activity at 1000 nM after 30 mins by Kinomescan method relative to control.
Experiment [21] deals with Serine/threonine-protein kinase WNK1 (Homo sapiens) (UniProt Q9H4A3). The experiment can be described thus: Inhibition of wild-type human partial length WNK1 (Q194 to A490 residues) expressed in HEK293 cells assessed as residual activity at 1000 nM after 30 mins by Kinomescan method relative to control. In kind it is cell-based.

SMILES strings stand for the structures.

Sequence of Calcium/calmodulin-dependent protein kinase type II subunit beta (Homo sapiens) (Q13554 whole entry, the tested form may be a part): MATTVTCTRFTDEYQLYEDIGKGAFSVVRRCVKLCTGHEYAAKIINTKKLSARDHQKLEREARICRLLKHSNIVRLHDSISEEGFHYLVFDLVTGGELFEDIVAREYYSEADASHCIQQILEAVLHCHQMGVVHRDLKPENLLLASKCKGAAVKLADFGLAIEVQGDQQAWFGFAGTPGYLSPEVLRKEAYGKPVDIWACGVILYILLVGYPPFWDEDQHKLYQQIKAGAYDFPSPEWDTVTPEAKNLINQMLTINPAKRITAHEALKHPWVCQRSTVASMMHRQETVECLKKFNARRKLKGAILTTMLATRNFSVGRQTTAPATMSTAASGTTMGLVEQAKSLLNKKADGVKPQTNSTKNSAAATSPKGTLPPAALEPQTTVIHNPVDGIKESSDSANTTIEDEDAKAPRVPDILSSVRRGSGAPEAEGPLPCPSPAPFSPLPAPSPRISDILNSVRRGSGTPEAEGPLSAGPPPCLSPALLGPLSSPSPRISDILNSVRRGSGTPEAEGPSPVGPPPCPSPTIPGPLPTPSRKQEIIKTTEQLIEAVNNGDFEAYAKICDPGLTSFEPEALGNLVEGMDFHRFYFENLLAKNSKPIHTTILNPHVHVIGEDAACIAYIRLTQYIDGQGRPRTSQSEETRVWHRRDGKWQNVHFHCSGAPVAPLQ
Sequence of Ephrin type-B receptor 2 (Homo sapiens) (P29323 whole entry, the tested form may be a part): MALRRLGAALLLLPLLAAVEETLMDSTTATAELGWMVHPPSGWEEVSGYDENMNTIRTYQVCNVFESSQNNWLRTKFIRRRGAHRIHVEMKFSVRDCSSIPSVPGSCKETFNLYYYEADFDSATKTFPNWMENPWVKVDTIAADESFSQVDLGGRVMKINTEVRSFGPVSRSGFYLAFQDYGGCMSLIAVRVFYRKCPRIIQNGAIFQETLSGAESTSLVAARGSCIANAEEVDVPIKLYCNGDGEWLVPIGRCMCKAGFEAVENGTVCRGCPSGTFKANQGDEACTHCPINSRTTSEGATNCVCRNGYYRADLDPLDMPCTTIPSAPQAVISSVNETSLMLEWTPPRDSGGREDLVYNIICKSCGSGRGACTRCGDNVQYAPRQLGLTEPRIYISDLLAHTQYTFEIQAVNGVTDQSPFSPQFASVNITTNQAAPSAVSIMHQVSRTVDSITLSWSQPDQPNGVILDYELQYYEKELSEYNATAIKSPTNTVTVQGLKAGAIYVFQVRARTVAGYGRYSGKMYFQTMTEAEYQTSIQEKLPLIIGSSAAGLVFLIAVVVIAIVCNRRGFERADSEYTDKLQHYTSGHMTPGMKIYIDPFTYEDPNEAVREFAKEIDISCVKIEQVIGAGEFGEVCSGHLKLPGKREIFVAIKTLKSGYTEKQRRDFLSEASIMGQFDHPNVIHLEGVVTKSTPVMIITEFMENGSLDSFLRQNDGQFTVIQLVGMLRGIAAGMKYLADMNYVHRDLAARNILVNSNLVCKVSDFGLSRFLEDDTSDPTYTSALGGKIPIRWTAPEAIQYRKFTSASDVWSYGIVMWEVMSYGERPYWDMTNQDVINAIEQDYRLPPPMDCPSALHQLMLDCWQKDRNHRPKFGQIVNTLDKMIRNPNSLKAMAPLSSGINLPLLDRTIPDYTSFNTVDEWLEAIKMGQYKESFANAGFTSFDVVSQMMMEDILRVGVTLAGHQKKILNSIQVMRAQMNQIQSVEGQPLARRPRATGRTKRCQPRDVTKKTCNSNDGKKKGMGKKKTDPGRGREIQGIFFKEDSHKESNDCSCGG
Sequence of Mitogen-activated protein kinase 12 (Homo sapiens) (P53778 whole entry, the tested form may be a part): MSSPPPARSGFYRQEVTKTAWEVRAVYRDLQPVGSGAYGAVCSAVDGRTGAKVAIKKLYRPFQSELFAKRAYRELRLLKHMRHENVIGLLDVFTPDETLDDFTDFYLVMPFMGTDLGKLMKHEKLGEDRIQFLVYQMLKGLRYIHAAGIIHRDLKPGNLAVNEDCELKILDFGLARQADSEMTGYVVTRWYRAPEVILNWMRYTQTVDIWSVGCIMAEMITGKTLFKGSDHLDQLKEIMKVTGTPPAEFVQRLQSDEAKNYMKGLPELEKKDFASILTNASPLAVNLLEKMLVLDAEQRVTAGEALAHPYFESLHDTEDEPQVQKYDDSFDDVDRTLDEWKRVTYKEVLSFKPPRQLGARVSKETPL
Sequence of Inhibitor of nuclear factor kappa-B kinase subunit beta (Homo sapiens) (O14920 whole entry, the tested form may be a part): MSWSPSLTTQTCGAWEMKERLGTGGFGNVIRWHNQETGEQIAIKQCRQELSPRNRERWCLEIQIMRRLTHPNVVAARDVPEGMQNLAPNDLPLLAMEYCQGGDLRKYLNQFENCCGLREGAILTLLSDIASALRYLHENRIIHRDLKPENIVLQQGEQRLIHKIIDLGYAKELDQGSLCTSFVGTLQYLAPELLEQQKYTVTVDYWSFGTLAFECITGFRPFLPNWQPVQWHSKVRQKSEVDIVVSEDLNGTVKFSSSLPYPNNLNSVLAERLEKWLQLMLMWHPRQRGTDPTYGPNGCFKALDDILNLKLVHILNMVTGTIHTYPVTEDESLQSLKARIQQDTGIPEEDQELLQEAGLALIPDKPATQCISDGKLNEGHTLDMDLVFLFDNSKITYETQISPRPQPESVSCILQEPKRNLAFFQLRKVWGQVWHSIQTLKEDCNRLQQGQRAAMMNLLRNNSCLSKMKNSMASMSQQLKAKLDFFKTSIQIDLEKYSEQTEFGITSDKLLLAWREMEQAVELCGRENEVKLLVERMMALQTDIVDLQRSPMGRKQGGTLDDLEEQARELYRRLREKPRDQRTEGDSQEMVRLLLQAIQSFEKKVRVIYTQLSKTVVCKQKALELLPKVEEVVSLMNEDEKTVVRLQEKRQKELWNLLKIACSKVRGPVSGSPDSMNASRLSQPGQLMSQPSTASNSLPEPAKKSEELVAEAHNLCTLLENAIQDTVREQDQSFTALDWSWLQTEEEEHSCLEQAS
Sequence of Bone morphogenetic protein receptor type-2 (Homo sapiens) (Q13873 whole entry, the tested form may be a part): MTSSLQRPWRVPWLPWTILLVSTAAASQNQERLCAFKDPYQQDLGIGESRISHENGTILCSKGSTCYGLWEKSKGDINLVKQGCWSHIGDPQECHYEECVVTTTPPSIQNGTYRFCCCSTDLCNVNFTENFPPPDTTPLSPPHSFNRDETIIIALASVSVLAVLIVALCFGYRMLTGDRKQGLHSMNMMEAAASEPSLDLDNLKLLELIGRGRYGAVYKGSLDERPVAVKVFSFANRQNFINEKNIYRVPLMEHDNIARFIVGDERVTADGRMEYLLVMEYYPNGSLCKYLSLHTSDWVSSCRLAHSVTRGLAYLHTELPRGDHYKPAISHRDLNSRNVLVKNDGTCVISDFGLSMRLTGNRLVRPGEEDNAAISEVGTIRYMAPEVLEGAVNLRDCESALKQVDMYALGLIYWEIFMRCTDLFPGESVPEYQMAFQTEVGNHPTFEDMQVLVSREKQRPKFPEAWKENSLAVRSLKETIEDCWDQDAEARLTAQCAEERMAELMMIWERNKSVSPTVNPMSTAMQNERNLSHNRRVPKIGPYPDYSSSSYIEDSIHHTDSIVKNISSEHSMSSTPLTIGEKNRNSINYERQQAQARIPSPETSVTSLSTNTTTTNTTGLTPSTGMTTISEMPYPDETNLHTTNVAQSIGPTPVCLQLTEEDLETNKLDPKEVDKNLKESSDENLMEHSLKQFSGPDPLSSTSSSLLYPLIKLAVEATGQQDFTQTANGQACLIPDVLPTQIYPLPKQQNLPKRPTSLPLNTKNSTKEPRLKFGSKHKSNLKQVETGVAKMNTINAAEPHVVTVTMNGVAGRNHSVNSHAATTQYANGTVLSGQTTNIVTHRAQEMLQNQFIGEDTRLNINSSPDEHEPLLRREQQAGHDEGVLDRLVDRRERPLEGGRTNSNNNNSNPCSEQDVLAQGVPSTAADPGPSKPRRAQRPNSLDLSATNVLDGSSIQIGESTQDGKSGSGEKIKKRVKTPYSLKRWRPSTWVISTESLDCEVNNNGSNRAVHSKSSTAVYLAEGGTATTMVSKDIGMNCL
Sequence of Inhibitor of nuclear factor kappa-B kinase subunit alpha (Homo sapiens) (O15111 whole entry, the tested form may be a part): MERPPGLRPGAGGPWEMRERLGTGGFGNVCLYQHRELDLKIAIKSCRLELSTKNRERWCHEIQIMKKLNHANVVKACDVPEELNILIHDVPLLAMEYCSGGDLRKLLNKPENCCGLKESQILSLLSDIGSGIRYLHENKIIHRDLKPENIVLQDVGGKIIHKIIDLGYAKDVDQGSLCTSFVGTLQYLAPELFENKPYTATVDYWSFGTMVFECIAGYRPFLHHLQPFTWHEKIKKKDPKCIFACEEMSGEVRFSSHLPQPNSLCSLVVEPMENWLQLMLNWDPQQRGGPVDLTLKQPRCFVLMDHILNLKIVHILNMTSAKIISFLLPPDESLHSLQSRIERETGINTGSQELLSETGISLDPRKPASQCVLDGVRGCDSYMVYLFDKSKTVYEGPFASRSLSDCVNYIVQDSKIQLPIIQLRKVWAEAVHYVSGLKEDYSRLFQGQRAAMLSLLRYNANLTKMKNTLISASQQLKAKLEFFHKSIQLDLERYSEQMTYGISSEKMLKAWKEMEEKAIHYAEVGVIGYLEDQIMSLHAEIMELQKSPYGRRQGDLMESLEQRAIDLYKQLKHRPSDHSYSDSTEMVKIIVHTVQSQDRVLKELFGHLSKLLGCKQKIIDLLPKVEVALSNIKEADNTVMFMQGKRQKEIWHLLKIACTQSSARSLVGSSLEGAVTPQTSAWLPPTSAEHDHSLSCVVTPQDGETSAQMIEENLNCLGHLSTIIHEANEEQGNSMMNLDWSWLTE
Sequence of Phosphatidylinositol 5-phosphate 4-kinase type-2 beta (Homo sapiens) (P78356 whole entry, the tested form may be a part): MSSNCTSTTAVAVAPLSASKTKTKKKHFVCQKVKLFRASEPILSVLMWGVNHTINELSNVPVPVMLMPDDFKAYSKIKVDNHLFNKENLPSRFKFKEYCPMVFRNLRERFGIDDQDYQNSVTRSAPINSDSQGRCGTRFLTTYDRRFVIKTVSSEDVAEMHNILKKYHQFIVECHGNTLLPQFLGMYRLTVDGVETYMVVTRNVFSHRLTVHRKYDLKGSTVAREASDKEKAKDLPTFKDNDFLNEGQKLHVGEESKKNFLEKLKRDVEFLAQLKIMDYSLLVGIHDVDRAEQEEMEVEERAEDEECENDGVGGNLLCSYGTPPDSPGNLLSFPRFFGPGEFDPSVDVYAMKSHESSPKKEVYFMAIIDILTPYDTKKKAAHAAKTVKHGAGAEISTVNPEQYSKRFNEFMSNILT

Consider `COc1cc(OC)c(Cl)c(N2Cc3cnc(Nc4ccc(F)cc4)nc3N(C3CCN(C(=O)/C=C/CN(C)C)CC3)C2=O)c1Cl`, for which the Activity came to 96% in experiment [1]; 100% in experiment [2]; 94% in experiment [3]; 94% in experiment [4]; 100% in experiment [5]; 85% in [6]. The Activity stood at 89% in experiment [7]; 100% in [8]; 100% in experiment [9]; 89% in experiment [10]; 90% in [11]; 100% in [12]. The Activity in [13] is 61%; in [14], 79%; in experiment [15] it was 93%; in experiment [16], 95%; in experiment [17], 93%; in experiment [18] it was 100%. The Activity in [20] was found to be 99%; in experiment [21], 59%. For the same molecule, the IC50 in [19] worked out at 990 pM.
